The nature of series [1]: Drug uptake in Wistar-Hannover rat assessed as plasma concentration at 30 mg/kg, po after 6 hrs by LC/MS-MS analysis. The series is classed as ADME, organism-based. The essentials:
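Male Wistar-Hannover rats, n = 2 or 3, given an oral suspension in 0.5% methyl cellulose with 0.1% Tween 80; one compound was dosed as the HCl salt. Total plasma and liver concentrations were measured 6 h post-dose. Kp = liver/plasma total concentration. Kpu,u uses fu values from equilibrium dialysis.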

Series [2] concerns the target T1, OATP1B3 (Homo sapiens, UniProt Q9NPD5).
T1 sequence (Q9NPD5 whole entry): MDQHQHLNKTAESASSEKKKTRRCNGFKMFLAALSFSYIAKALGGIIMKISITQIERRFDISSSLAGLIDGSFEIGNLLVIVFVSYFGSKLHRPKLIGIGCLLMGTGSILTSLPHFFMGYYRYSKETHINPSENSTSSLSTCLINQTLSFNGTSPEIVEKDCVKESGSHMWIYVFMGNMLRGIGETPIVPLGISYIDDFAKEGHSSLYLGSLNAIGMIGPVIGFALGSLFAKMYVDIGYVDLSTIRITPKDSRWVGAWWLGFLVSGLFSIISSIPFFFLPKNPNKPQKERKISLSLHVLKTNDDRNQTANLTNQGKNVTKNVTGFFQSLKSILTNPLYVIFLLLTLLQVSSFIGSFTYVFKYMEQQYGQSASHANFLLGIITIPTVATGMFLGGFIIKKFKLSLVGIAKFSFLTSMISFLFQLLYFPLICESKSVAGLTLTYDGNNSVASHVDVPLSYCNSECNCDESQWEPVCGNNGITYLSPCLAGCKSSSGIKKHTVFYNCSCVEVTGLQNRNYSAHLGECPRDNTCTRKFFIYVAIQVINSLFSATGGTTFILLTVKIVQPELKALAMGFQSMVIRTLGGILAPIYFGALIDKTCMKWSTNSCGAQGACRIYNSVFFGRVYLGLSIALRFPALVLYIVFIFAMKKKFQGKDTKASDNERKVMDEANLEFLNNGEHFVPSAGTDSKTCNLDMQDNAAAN
Nature of the series: Substrate activity at human OATP1B3 stably expressed in HEK293 cells assessed as ratio of total to passive cellular uptake at 1 uM incubated for 5 mins by LC/MS-MS analysis. Type of series: ADME, cell-based. The following applies: HEK293 cells stably expressing human OATP1B3. In a few lines:
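Transfected versus parental HEK293 cells exposed at 1 µM for 5 min at 37 °C. Ratio is total (transfected) over passive (parental) uptake; >2 denotes substrate.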

The subject of series [3] is Rattus norvegicus. Kind of series: Effect on triglyceride accumulation in Sprague-Dawley rat high fat dietary model at 1 mg/kg, po assessed as reduction in triglyceride level after 42 days by XPT clinical analyzer. The series is classed as functional. Set-up: scale not given: the % may be the effect or the level left. As to conditions: time 42 day; call rule not given here. In a few lines:
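High-fat-diet-fed Sprague-Dawley rats dosed orally for 42 days, with chow-fed and vehicle controls, n = 10 per group. Read-out is hepatic triglyceride, reported as mean ± SEM.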

Series [4] is described as follows: Genotoxicity in Salmonella typhimurium TA1535 by Ames test. As to conditions: salmonella enterica subsp. enterica serovar typhimurium. Type of series: toxicity. The essentials: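 Ames test in Salmonella strains TA98, TA100, TA1535 and TA1537, run with and without aroclor-induced rat liver S9 plus NADPH.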
On the technique in general: In the Ames test, an excess of revertant colonies over the control signals mutagenicity.

Series [5] deals with Cytochrome P450 3A4 (Homo sapiens, UniProt P08684). Nature of the series: Activation of CYP3A4 in human hepatocytes at 0.5 to 200 uM. Type of series: ADME, cell-based, Hepatocyte. The following applies: dose 0.5-200 µM. The essentials: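 Individual human hepatocyte lots treated at 0.5–200 µM. Read-out is CYP3A4 enzyme activity.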
Chain of Cytochrome P450 3A4 (P08684 whole entry): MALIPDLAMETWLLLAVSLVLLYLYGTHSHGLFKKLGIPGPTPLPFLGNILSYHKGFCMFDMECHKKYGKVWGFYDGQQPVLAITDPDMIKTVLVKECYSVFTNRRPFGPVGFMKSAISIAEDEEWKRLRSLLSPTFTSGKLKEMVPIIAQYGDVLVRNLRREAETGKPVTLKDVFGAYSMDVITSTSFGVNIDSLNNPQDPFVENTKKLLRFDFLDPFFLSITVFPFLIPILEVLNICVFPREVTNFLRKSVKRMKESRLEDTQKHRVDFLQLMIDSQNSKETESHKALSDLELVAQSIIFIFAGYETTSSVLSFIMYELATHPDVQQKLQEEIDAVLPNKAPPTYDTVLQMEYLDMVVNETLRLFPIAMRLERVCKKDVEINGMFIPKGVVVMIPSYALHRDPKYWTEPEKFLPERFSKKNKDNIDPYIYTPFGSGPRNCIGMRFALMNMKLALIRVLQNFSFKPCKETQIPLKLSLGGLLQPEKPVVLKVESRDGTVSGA
For series [6], the target named is Cytochrome P450 2D6 (Homo sapiens, UniProt P10635). Kind of series: inhibition of CYP2D6 in human liver microsomes. Type of series: ADME. Background: Liver microsomes are a subcellular fraction often used to study metabolism.
Chain of Cytochrome P450 2D6 (P10635 whole entry): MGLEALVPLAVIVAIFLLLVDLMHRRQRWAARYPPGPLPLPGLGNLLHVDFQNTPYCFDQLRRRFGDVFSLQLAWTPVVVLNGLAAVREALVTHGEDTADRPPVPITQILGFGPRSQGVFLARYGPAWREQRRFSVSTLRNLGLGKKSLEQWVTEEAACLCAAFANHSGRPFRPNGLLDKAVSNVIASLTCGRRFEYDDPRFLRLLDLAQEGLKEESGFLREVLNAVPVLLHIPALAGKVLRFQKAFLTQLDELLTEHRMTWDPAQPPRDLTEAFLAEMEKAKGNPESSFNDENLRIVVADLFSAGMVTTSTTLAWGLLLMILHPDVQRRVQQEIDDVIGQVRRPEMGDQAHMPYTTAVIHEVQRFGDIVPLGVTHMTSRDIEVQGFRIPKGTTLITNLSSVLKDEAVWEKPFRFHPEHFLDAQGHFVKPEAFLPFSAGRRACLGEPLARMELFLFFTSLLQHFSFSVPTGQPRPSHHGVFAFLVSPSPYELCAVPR
Series [7] in a line: Drug uptake in human hepatocytes assessed as active uptake intrinsic clearance at 1 uM up to 15 mins by LC-MS/MS analysis. The series is classed as ADME, cell-based, Hepatocyte. The following applies: 0.25 h.

SMILES strings stand for the structures.

In general, IC50 refers to the midpoint of a concentration-inhibition curve.

On to `COc1cc(C(=O)N2CCC3(CC2)CC(=O)c2nn(C(C)(C)C)cc2O3)cc(-c2ccc(C(=O)O)cc2)n1`, for which the concentration at 6 h in series [1] came to 0.0417 µg/mL. Also, the uptake ratio at 5 min, 1 µM in series [2] is 3.3.
Take `COc1cc(C(=O)N2CCC3(CC2)CC(=O)c2c(cnn2C(C)C)C3)cc(-c2ccc(C(=O)O)cc2)n1` [CLESACOSTAT]: the figures for the Activity in series [3], in series [4] and in series [5] were 30%, “Non-Toxic” and “Not Active”, respectively. Besides, the 50% inhibitory concentration (IC50) in series [6] is over 50 µM. Further, the CLH in series [7] stood at 24 µL/min/mg.

For the origin of these results see ChEMBL document CHEMBL4665761, “Optimizing the Benefit/Risk of Acetyl-CoA Carboxylase Inhibitors through Liver Targeting” (J Med Chem, 2020).
